Test results taken from ChEMBL document CHEMBL1131140, “Synthesis and antimalarial activities of fluoroalkyl derivatives of dihydroartemisinin” (J Med Chem, 1998).
pIC50: −log10 of the molar value.

The molecules below were run on Plasmodium falciparum (assay: In vitro antimalarial activity for Plasmodium falciparum W-2).
Assay type: functional, organism-based
Summary of the method: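 P. falciparum W-2 cultured in A+ human erythrocytes, RPMI with 10% A+ human serum, 25 mM HEPES, 25 mM NaHCO3, 37 °C, 10% O2/6% CO2/84% N2. Assay at 0.5% parasitemia, 1.5% hematocrit; 2-fold dilutions (methanol stocks), final 1.6–200 nM in triplicate; [3H]hypoxanthine uptake over 42 h; IC50 by nonlinear regression of log dose–response; mean of ≥3 experiments.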

Compound | pIC50
C[C@@H]1CC[C@H]2[C@@H](C)C(OCC(F)(F)C(F)C(F)(F)F)O[C@@H]3OC4(C)CC[C@@H]1[C@]32OO4 (single isomer, unassigned) | 7.47
CCOC(=O)C(OC1O[C@@H]2OC3(C)CC[C@H]4[C@H](C)CC[C@@H]([C@H]1C)[C@@]24OO3)C(F)(F)F (single isomer, unassigned) | 7.21
C[C@@H]1CC[C@H]2[C@@H](C)C(OC(c3ccccc3)C(F)(F)F)O[C@@H]3OC4(C)CC[C@@H]1[C@]32OO4 (single isomer, unassigned) | 7.18
C[C@H]1C(OCC(F)(F)F)O[C@@H]2OC3(C)CC[C@H]4[C@H](C)CCC1[C@@]24OO3 (single isomer, unassigned) | 7.51
C[C@@H]1CC[C@H]2[C@@H](C)C(OCC(F)(F)C(F)(F)C(F)(F)F)O[C@@H]3OC4(C)CC[C@@H]1[C@]32OO4 (single isomer, unassigned) | 7.44
COC1O[C@@H]2OC3(C)CC[C@H]4[C@H](C)CC[C@@H]([C@H]1C)[C@@]24OO3 (single isomer, unassigned) | 8.12
C[C@@H]1CC[C@H]2[C@@H](C)C(OC(C(F)(F)F)C(F)(F)F)O[C@@H]3OC4(C)CC[C@@H]1[C@]32OO4 (single isomer, unassigned) | 7.47
CC(OC1O[C@@H]2OC3(C)CC[C@H]4[C@H](C)CC[C@@H]([C@H]1C)[C@@]24OO3)C(F)(F)F (single isomer, unassigned) | 7.46
C[C@@H]1CC[C@H]2[C@@H](C)[C@](O)(C(F)(F)F)O[C@@H]3OC4(C)CC[C@@H]1[C@]32OO4 (single isomer, unassigned) | 8.59
CO[C@H]1O[C@@H]2O[C@@]3(C)CC[C@H]4[C@H](C)CC[C@@H]([C@H]1C)[C@@]24OO3 [ARTEMETHER] | 8.27
C[C@@H]1CC[C@H]2[C@@H](C)C(OC(c3ccccc3)(C(F)(F)F)C(F)(F)F)O[C@@H]3OC4(C)CC[C@@H]1[C@]32OO4 (single isomer, unassigned) | 7.42
C[C@@H]1CC[C@H]2[C@@H](C)C(OCC(F)(F)C(F)(F)F)O[C@@H]3OC4(C)CC[C@@H]1[C@]32OO4 (single isomer, unassigned) | 7.57
